Experimental data from paper PMC10951978 (RSC Advances, 2024).
Like-named read-outs stand apart in the source and are kept apart here.

How the values were obtained:
K562 = assay: CCK8 antiproliferative assay, K562; assay type: cell-based, human; conditions: read-out: Antiproliferative activity (IC50/μM) K562
KU812 = assay: CCK8 antiproliferative assay, KU812; assay type: cell-based, human; conditions: read-out: Antiproliferative activity (IC50/μM) KU812
MV411 = assay: CCK8 antiproliferative assay, MV411; assay type: cell-based, human; conditions: read-out: Antiproliferative activity (IC50/μM) MV411; MV411, CCK8, 48 h, means ± SD, n = 3
Kasumi-1 = assay: CCK8 antiproliferative assay, Kasumi-1; assay type: cell-based, human; conditions: read-out: Antiproliferative activity (IC50/μM) Kasumi-1; Kasumi-1, CCK8, 48 h, means ± SD, n = 3
CCRF-CEM = assay: CCK8 antiproliferative assay, CCRF-CEM; assay type: cell-based, human; conditions: read-out: Antiproliferative activity (IC50/μM) CCRF-CEM, CCK8, 48 h, means ± SD, n = 3
HDAC1 = HDAC1 (Homo sapiens, UniProt Q13547); assay: HDAC isoform inhibitory activity; assay type: biochemical
Chain of HDAC1 (Q13547 whole entry, canonical isoform): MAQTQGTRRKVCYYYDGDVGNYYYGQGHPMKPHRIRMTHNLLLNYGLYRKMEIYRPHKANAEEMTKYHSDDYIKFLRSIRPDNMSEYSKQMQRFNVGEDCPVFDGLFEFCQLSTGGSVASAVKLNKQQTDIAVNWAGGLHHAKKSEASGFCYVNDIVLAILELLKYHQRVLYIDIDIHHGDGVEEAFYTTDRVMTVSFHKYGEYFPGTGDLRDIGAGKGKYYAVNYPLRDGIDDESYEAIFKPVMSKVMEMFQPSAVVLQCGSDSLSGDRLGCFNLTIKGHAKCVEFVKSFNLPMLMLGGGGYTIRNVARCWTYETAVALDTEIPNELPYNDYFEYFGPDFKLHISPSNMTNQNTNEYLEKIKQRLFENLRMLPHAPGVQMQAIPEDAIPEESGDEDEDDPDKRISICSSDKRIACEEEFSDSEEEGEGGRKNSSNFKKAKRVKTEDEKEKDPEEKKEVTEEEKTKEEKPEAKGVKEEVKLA

HDAC2 = HDAC2 (Homo sapiens, UniProt Q92769); assay: HDAC isoform inhibitory activity; assay type: biochemical
Chain of HDAC2 (Q92769 whole entry, canonical isoform): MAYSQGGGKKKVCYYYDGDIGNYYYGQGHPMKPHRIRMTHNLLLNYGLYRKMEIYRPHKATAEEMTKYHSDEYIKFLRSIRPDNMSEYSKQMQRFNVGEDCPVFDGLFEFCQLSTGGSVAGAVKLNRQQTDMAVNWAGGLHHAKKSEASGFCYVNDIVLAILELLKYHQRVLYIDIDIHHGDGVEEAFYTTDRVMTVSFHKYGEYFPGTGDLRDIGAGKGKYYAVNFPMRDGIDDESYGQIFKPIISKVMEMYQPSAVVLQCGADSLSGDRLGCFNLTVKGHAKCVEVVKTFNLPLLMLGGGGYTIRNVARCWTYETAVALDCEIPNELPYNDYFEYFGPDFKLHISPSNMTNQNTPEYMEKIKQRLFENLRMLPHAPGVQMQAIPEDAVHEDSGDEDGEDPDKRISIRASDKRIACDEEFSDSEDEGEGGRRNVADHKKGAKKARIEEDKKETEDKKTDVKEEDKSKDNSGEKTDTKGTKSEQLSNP

HDAC3 = HDAC3 (Homo sapiens, UniProt O15379); assay: HDAC isoform inhibitory activity; assay type: biochemical
Chain of HDAC3 (O15379 whole entry, canonical isoform): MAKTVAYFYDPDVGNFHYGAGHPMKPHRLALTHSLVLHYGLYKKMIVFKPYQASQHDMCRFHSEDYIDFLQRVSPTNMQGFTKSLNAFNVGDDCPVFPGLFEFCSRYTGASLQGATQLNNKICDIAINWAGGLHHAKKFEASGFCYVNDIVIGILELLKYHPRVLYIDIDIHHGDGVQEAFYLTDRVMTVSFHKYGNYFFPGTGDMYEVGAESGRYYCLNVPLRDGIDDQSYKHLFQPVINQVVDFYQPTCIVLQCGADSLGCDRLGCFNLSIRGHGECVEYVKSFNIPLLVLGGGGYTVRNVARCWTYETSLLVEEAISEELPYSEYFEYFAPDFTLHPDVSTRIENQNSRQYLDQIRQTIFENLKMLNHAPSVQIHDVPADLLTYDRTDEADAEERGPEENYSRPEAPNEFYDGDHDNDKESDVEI
Chain of HDAC3 (Q9Y618 395-489 partner limits assumed): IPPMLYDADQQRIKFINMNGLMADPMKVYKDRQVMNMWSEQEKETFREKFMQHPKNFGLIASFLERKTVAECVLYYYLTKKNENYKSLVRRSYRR

HDAC10 = target: T1, HDAC10 (Homo sapiens, UniProt Q969S8); assay: HDAC isoform inhibitory activity; assay type: biochemical
T1 sequence (Q969S8 1-669): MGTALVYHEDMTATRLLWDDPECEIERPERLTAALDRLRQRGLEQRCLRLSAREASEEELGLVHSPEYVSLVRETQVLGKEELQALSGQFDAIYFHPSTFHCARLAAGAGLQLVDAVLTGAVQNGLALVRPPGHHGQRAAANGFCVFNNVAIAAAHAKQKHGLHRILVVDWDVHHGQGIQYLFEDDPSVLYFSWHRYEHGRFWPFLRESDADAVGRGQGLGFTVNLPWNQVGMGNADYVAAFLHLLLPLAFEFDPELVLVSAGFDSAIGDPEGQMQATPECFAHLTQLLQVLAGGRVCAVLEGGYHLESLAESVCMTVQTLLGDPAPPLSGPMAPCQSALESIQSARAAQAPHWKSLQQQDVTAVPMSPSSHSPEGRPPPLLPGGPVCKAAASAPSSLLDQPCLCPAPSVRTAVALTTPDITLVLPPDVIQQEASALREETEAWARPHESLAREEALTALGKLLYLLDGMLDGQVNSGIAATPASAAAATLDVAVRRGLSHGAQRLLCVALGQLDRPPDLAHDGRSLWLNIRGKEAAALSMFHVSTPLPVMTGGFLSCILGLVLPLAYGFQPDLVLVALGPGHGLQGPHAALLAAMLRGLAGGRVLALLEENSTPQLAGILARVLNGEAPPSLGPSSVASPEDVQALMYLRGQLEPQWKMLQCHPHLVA

MV411 cells = assay: Annexin V-FITC/PI apoptosis assay by flow cytometry; assay type: cell-based, human; conditions: 48 hours
Procedure, shortened: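 MV411 cells seeded at 5 × 10^5 per well and held 24 h at 37 °C, 5% CO2. Test compound was then added at 0, 0.25, 0.5 and 1.0 μM for a further 48 h. Cells were harvested, washed in annexin-binding buffer, stained with annexin V-FITC and PI for 15 min at 37 °C, and analysed by flow cytometry.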

acetylated H3 = assay: Western blotting of H3 and acetylated H3; assay type: cell-based, human; conditions: MV411, 0.25, 0.5 and 1.0 μM, 48 hours
[1] = K562, CCK8, 48 h, means ± SD, n = 3
[2] = KU812, CCK8, 48 h, means ± SD, n = 3

| Compound | IC50 (K562; Homo sapiens, K562, 48 h) | IC50 (KU812; Homo sapiens, KU812, 48 h) | further results |
| --- | --- | --- | --- |
| COc1ccc(C[C@H]2COC(=O)[C@@H]2Cc2ccc(OCc3cn(CC(=O)NO)nn3)c(OC)c2)cc1OC [A10, 2-(4-((4-(((3R,4R)-4-(3,4-Dimethoxybenzyl)-2-oxotetrahydrofuran-3-yl)methyl)-2-methoxyphenoxy)methyl)-1H-1,2,3-triazol-1-yl)-N-hydroxyacetamide] | > 5 µM | > 5 µM |  |
| COc1ccc(C[C@H]2COC(=O)[C@@H]2Cc2ccc(OCC(=O)N3CCC(C(=O)NO)CC3)c(OC)c2)cc1OC [A8, 1-(2-(4-(((3R,4R)-4-(3,4-Dimethoxybenzyl)-2-oxotetrahydrofuran-3-yl)methyl)-2-methoxyphenoxy)acetyl)-N-hydroxypiperidine-4-carboxamide] | > 5 µM | > 5 µM |  |
| COc1ccc(C[C@H]2COC(=O)[C@@H]2Cc2ccc(OCCCCCC(=O)NO)c(OC)c2)cc1OC [A3, 6-(4-(((3R,4R)-4-(3,4-Dimethoxybenzyl)-2-oxotetrahydrofuran-3-yl)methyl)-2-methoxyphenoxy)-N-hydroxyhexanamide] | 2.12 ± 0.12 µM | 3.88 ± 1.06 µM |  |
| N-(2-Aminophenyl)-5-(2-(4-(((3R,4R)-4-(3,4-dimethoxybenzyl)-2-oxotetrahydrofuran-3-yl)methyl)-2-methoxyphenoxy)acetamido)pentanamide [B5] |  |  | IC50 (K562; [1]): > 5 µM; IC50 (MV411): > 5 µM; IC50 (KU812; [2]): > 5 µM; IC50 (Kasumi-1): > 5 µM; IC50 (CCRF-CEM): > 5 µM |
| 4-(2-(4-(((3R,4R)-4-(3,4-Dimethoxybenzyl)-2-oxotetrahydrofuran-3-yl)methyl)-2-methoxyphenoxy)acetamido)-N-hydroxybenzamide [B6] |  |  | IC50 (K562; [1]): > 5 µM; IC50 (MV411): > 5 µM; IC50 (KU812; [2]): > 5 µM; IC50 (Kasumi-1): > 5 µM; IC50 (CCRF-CEM): > 5 µM |
| Nc1cc(F)ccc1NC(=O)c1ccc(CNC(=O)/C=C/c2cccnc2)cc1 [Tucidinostat, tucidinostat, reference compound] | 2.68 ± 0.65 µM | 4.26 ± 0.48 µM |  |
| 4-(4-(((3R,4R)-4-(3,4-Dimethoxybenzyl)-2-oxotetrahydrofuran-3-yl)methyl)-2-methoxyphenoxy)-N-hydroxypentanamide [A1] |  |  | IC50 (K562; [1]): > 5 µM; IC50 (MV411): > 5 µM; IC50 (KU812; [2]): > 5 µM; IC50 (Kasumi-1): > 5 µM; IC50 (CCRF-CEM): > 5 µM |
| COc1ccc(C[C@H]2COC(=O)[C@@H]2Cc2ccc(OCCCCCCC(=O)NO)c(OC)c2)cc1OC [A4, 7-(4-(((3R,4R)-4-(3,4-Dimethoxybenzyl)-2-oxotetrahydrofuran-3-yl)methyl)-2-methoxyphenoxy)-N-hydroxyheptanamide] | 1.19 ± 0.25 µM | 1.41 ± 0.75 µM |  |
| COc1cc(C[C@H]2C(=O)OC[C@@H]2Cc2ccc(OC)c(OC)c2)ccc1O [Arctigenin, reference compound] | 24.2 ± 3.12 µM | > 30 µM | IC50 (MV411): 4.27 ± 1.68 µM |
| COc1ccc(C[C@H]2COC(=O)[C@@H]2Cc2ccc(OCCCCC(=O)NO)c(OC)c2)cc1OC [A2, 5-(4-(((3R,4R)-4-(3,4-Dimethoxybenzyl)-2-oxotetrahydrofuran-3-yl)methyl)-2-methoxyphenoxy)-N-hydroxypentanamide] | > 5 µM | > 5 µM |  |

More lines, main results first:

| IC50 (K562; Homo sapiens, K562, 48 h) | Compound | IC50 (KU812; Homo sapiens, KU812, 48 h) | further results |
| --- | --- | --- | --- |
| > 5 µM | COc1ccc(C[C@H]2COC(=O)[C@@H]2Cc2ccc(OCC(=O)NCC(=O)Nc3ccccc3N)c(OC)c2)cc1OC [B1, N-(2-Aminophenyl)-2-(2-(4-(((3R,4R)-4-(3,4-dimethoxybenzyl)-2-oxotetrahydrofuran-3-yl)methyl)-2-methoxyphenoxy)acetamido)acetamide] | > 5 µM |  |
| > 5 µM | COc1ccc(C[C@H]2COC(=O)[C@@H]2Cc2ccc(OCc3cn(CC(=O)Nc4ccccc4N)nn3)c(OC)c2)cc1OC [B8, N-(2-Aminophenyl)-2-(4-((4-(((3R,4R)-4-(3,4-dimethoxybenzyl)-2-oxotetrahydrofuran-3-yl)methyl)-2-methoxyphenoxy)methyl)-1H-1,2,3-triazol-1-yl)acetamide] | > 5 µM |  |
| > 5 µM | COc1ccc(C[C@H]2COC(=O)[C@@H]2Cc2ccc(OCC(=O)NCCC(=O)Nc3ccccc3N)c(OC)c2)cc1OC [B2, N-(2-Aminophenyl)-3-(2-(4-(((3R,4R)-4-(3,4-dimethoxybenzyl)-2-oxotetrahydrofuran-3-yl)methyl)-2-methoxyphenoxy)acetamido)propanamide] | > 5 µM |  |
| > 5 µM | COc1ccc(C[C@H]2COC(=O)[C@@H]2Cc2ccc(OCC(=O)NCCCCC(=O)Nc3ccccc3N)c(OC)c2)cc1OC [B4, N-(2-Aminophenyl)-5-(2-(4-(((3R,4R)-4-(3,4-dimethoxybenzyl)-2-oxotetrahydrofuran-3-yl)methyl)-2-methoxyphenoxy)acetamido)pentanamide] | > 5 µM |  |
| 1.96 ± 0.19 µM | COc1ccc(C[C@H]2COC(=O)[C@@H]2Cc2ccc(OCC(=O)Nc3ccc(C(=O)Nc4ccccc4N)cc3)c(OC)c2)cc1OC [B7, N-(2-Aminophenyl)-4-(2-(4-(((3R,4R)-4-(3,4-dimethoxybenzyl)-2-oxotetrahydrofuran-3-yl)methyl)-2-methoxyphenoxy)acetamido)benzamide] | 2.09 ± 0.31 µM | IC50 (HDAC1): 261 nM; IC50 (HDAC2): 131 nM; IC50 (HDAC3): 299 nM; IC50 (HDAC10): 1750 nM; overall proportion of apoptotic cells (Q1-UR + Q1-LR) (MV411 cells; MV411, 0.5 μM): 37.90%; overall proportion of apoptotic cells (Q1-UR + Q1-LR) (MV411 cells; MV411, 1.0 μM): 77.00%; overall proportion of apoptotic cells (Q1-UR + Q1-LR) (MV411 cells; MV411, lowest concentration (printed 0.25 μM and 0.1 μM)): 21.84%; level of acetylated H3 (western blot) (acetylated H3): significantly increased the level of acetylated H3 |
